Data from ChEMBL document CHEMBL1145038 (J Med Chem, 2003).

Legend:
[1] = biological target: T1, Histamine H3 receptor (Rattus norvegicus, UniProt Q9QYN8); experiment: Affinity against rat Histamine H3 receptor using [3H]N-alpha-methyl histamine
Outline: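 Male Sprague–Dawley rat brain homogenate without cerebellum (800 μg) incubated 1 h at 25 °C in 50 mM Na₂HPO₄/KH₂PO₄, pH 7.5, with 0.25 nM [³H]Nα-methylhistamine. Filtered on GF/B, scintillation counted. Nonspecific binding with 10 μM thioperamide. IC50 by log probit; Ki = IC50/(1+L/Ka), Ka from Rosenthal analysis of saturation at 0.1–3.0 nM. Mean ± SE.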

[2] = biological target: T2, Histamine H3 receptor (Homo sapiens, UniProt Q9Y5N1); experiment: Inhibition of human Histamine H3 receptor
[3] = biological target: T2, Histamine H3 receptor; experiment: Inhibition of human H3-receptor using [3H]N-alpha-methyl histamine
Outline: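 Membrane fractions from stably transfected CHO cells expressing human H3 receptor; radioligand displacement binding.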

[4] = biological target: Histamine H4 receptor (Homo sapiens, UniProt Q9H3N8); experiment: Inhibition of human Histamine H4 receptor
[5] = biological target: T1, Histamine H3 receptor; experiment: Inhibition of rat Histamine H3 receptor using [3H]N-alpha-methyl histamine
Outline: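 Male Sprague–Dawley rat brain (minus cerebellum) homogenate, 800 μg, incubated 1 h at 25 °C in 50 mM Na2HPO4/KH2PO4 pH 7.5 with 0.25 nM radioligand. Bound ligand separated on GF/B filters and counted by scintillation; nonspecific binding taken with 10 μM thioperamide. […] Mean ± SE.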

T2 sequence (Q9Y5N1 whole entry): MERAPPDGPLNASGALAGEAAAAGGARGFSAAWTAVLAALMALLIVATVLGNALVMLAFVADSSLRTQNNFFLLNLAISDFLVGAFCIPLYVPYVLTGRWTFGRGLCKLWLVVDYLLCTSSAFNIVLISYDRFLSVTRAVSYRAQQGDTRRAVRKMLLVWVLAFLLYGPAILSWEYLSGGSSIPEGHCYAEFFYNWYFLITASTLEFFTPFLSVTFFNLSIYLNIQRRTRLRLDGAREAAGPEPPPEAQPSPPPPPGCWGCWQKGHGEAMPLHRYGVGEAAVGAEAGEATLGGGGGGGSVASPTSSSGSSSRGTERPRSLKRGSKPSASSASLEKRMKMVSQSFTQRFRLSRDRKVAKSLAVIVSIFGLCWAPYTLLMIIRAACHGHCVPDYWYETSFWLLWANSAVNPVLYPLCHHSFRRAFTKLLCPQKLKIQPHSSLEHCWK
T1 sequence (Q9QYN8 whole entry): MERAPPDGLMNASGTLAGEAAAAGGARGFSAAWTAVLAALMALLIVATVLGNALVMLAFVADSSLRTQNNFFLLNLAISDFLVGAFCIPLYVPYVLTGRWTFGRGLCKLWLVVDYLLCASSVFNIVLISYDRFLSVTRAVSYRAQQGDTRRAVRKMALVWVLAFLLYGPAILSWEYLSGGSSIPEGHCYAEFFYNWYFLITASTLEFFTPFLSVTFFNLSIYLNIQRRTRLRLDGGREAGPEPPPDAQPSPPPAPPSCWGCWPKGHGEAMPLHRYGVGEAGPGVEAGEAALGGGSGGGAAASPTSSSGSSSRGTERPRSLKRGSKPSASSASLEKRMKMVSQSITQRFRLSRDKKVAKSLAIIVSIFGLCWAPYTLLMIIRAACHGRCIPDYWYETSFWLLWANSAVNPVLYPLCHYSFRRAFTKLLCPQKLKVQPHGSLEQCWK
Chain of Histamine H4 receptor (Q9H3N8 whole entry): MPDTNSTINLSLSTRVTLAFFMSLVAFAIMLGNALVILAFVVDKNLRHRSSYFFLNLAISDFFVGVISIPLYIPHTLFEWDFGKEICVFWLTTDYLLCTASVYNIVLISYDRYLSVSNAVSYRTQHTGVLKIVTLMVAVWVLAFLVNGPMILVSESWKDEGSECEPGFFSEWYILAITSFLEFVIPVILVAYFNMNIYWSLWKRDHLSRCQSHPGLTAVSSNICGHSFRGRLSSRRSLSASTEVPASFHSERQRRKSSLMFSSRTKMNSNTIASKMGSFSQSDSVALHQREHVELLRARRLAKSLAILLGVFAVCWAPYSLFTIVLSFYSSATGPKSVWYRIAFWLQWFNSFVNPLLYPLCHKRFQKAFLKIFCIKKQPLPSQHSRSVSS

SMILES	Ki [1] [nM]	EC50 [2] [nM]	other results
NC[C@H]1C[C@@H]1c1cnc[nH]1	10.1		
NC[C@H]1C[C@H]1c1cnc[nH]1	64.7		
N[C@H]1C[C@H]1c1c[nH]cn1	1380		
NC[C@@H]1C[C@H]1c1c[nH]cn1	22.6		
NC[C@@H]1C[C@@H]1c1cnc[nH]1	2.5	96	
NCC[C@H]1C[C@H]1c1cnc[nH]1	4.78	1410	
N[C@@H]1C[C@@H]1c1c[nH]cn1	91.2		EC50 [3]: 2330 nM
NCC[C@@H]1C[C@@H]1c1cnc[nH]1	1.31	10	
N=C(N)SCCc1cnc[nH]1 [IMETIT]		1.9	EC50 [4]: 51 nM
S=C(NC1CCCCC1)N1CCC(c2cnc[nH]2)CC1 [THIOPERAMIDE]			Ki [5]: 2.65 nM
N[C@@H]1C[C@H]1c1cnc[nH]1 [VUF-5296]	42.2	724	
N[C@H]1C[C@@H]1c1c[nH]cn1 [VUF-5297]	4.3	42	
